Assay type in all cases: cell-based
The target in data set [1] is T1, Retinoic acid receptor RXR-gamma (Homo sapiens) (UniProt P48443).
T1 sequence (whole entry): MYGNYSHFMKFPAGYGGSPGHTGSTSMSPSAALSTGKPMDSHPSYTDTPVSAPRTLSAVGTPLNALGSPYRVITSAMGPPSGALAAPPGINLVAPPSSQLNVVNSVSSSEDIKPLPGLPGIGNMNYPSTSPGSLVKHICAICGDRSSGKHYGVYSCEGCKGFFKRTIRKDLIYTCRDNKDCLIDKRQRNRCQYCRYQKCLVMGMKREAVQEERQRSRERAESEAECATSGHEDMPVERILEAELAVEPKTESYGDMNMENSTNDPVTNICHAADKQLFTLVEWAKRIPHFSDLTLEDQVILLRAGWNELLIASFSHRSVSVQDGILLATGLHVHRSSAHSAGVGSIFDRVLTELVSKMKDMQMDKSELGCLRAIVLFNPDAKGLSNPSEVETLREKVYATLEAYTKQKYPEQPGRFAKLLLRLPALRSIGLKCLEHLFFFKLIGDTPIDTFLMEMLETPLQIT
As to the kind of experiment: Transactivation of human Gal4-fused RXRgamma LBD expressed in HEK293T cells after 12 to 14 hrs by dual-glo luciferase assay relative to bexarotene.

Data set [2] has as its target T2, Retinoic acid receptor RXR-beta (Homo sapiens) (UniProt P28702).
T2 sequence (whole entry): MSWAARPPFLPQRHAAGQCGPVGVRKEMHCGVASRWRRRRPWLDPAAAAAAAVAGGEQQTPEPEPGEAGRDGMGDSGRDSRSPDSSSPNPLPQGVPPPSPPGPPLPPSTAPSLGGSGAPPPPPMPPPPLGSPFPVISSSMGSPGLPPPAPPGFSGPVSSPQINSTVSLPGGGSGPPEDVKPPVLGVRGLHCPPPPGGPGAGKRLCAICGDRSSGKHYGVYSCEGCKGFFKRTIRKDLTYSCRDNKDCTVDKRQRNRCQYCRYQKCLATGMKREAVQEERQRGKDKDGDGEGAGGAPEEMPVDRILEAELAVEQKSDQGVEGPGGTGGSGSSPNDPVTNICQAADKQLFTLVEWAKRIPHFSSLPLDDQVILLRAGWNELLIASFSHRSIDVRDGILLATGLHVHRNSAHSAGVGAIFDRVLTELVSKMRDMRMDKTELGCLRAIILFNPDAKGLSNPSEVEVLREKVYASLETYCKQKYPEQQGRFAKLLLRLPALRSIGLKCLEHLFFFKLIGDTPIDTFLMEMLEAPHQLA
As to the kind of experiment: Transactivation of human Gal4-fused RXRbeta LBD expressed in HEK293T cells after 12 to 14 hrs by dual-glo luciferase assay relative to bexarotene.

The target in data set [3] is T3, Retinoic acid receptor RXR-alpha (Homo sapiens) (UniProt P19793).
T3 sequence (whole entry): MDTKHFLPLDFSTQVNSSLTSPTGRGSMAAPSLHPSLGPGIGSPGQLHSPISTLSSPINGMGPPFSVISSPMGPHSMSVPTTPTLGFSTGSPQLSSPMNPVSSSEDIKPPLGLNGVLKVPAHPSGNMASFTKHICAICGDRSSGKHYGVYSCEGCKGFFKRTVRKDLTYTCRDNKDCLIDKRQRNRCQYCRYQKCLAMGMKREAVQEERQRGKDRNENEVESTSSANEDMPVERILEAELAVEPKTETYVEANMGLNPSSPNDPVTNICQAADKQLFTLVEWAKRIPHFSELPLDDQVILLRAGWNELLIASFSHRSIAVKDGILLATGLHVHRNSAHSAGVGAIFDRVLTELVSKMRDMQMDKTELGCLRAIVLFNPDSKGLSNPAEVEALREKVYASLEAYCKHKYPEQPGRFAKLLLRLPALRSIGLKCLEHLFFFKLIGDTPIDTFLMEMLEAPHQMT
Nature of the data set: Transactivation of human Gal4-fused RXRalpha LBD expressed in HEK293T cells after 12 to 14 hrs by dual-glo luciferase assay relative to bexarotene.

The target of data set [4] is T4, Retinoic acid receptor RXR-gamma (Homo sapiens, UniProt P48443).
T4 sequence (P48443 whole entry): T1 sequence (whole entry)
As to the kind of experiment: Transactivation of human Gal4-fused RXRgamma LBD expressed in HEK293T cells after 12 to 14 hrs by dual-glo luciferase assay. The procedure, abridged: (§1)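 Gal4-hybrid reporter gene assay in HEK293T cells with the RXRα, RXRβ or RXRγ construct. Dose–response curves give EC50 and fold activation as mean ± SEM from n ≥ 4 independent experiments in duplicate.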

The target in data set [5] is T5, Retinoic acid receptor RXR-alpha (Homo sapiens, UniProt P19793).
T5 sequence (P19793 whole entry): T3 sequence (whole entry)
As to the kind of experiment: Transactivation of human Gal4-fused RXRalpha LBD expressed in HEK293T cells after 12 to 14 hrs by dual-glo luciferase assay. The procedure, abridged:
as §1

The target of data set [6] is T6, Retinoic acid receptor RXR-beta (Homo sapiens, UniProt P28702).
T6 sequence (P28702 whole entry): T2 sequence (whole entry)
As to the kind of experiment: Transactivation of human Gal4-fused RXRbeta LBD expressed in HEK293T cells after 12 to 14 hrs by dual-glo luciferase assay. The essentials:
as §1

In data set [7] the target is T1, Retinoic acid receptor RXR-gamma (Homo sapiens). As to the kind of experiment: Transactivation of human Gal4-fused RXRgamma LBD expressed in HEK293T cells at 50 uM after 12 to 14 hrs by dual-glo luciferase assay.
The target of data set [8] is T7, Peroxisome proliferator-activated receptor gamma (Homo sapiens) (UniProt P37231).
T7 sequence (whole entry): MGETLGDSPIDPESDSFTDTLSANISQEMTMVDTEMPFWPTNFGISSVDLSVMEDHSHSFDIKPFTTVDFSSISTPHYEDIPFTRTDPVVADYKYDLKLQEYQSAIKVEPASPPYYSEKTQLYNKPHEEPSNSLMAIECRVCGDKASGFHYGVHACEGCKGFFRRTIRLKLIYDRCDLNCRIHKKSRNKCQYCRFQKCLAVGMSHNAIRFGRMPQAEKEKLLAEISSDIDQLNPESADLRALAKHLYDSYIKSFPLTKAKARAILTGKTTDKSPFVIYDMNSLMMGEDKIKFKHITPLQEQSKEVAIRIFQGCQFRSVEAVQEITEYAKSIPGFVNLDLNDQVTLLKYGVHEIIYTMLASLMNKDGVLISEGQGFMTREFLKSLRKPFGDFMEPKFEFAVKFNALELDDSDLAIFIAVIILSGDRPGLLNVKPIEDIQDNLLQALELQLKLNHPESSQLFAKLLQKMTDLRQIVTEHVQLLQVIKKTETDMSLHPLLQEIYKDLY
As to the kind of experiment: Transactivation of human Gal4-fused PPARgamma LBD expressed in HEK293T cells at 30 uM after 12 to 14 hrs by dual-glo luciferase assay. The essentials: (§2)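 Single-concentration selectivity profiling in Gal4-hybrid reporter gene assays in HEK293T cells. Each nuclear receptor construct (RAR, PPAR, LXR, FXR, CAR, VDR, PXR, RXR) was tested at 30 μM.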

The target of data set [9] is T3, Retinoic acid receptor RXR-alpha (Homo sapiens). Nature of the data set: Transactivation of human Gal4-fused RXRalpha LBD expressed in HEK293T cells at 30 uM after 12 to 14 hrs by dual-glo luciferase assay. The procedure, abridged: as §2
Data set [10] addresses T8, Retinoid X receptor (Homo sapiens) (UniProt P28702+P48443+P19793). Nature of the data set: Transactivation of RXR in human HepG2 cells assessed as induction of apoE mRNA expression at 30 uM after 8 hrs by qRT-PCR analysis. The essentials:
(§3)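 HepG2 cells were treated and ABCA1 or ApoE mRNA levels measured. Results are given as mean fold induction versus 0.1% DMSO vehicle ± SEM, n = 3. Significance was set at p < 0.05, 0.01 or 0.001.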
(In general: In qPCR the cycle at which signal appears reflects the starting amount.)

The target of data set [11] is T8, Retinoid X receptor (Homo sapiens). As to the kind of experiment: Transactivation of RXR in human HepG2 cells assessed as induction of ABCA1 mRNA expression at 30 uM after 8 hrs by qRT-PCR analysis. The procedure, abridged:
as §3

The next data set relates to HepG2. Nature of the data set: Cytotoxicity against human HepG2 cells assessed as reduction in cell viability up to 100 uM after 48 hrs by WST1 assay. Conditions: hepg2, 48 h.
The target of data set [12] is T8, Retinoid X receptor (Homo sapiens). As to the kind of experiment: Transactivation of RXR in human HepG2 cells assessed as induction of apoE mRNA expression at 10 uM after 8 hrs by qRT-PCR analysis. The procedure, abridged:
as §3

For data set [13] the target is unchanged. As to the kind of experiment: Transactivation of RXR in human HepG2 cells assessed as induction of ABCA1 mRNA expression at 10 uM after 8 hrs by qRT-PCR analysis. The procedure, abridged:
as §3

Data set [14] deals with T2, Retinoic acid receptor RXR-beta (Homo sapiens). As to the kind of experiment: Transactivation of human Gal4-fused RXRbeta LBD expressed in HEK293T cells at 50 uM after 12 to 14 hrs by dual-glo luciferase assay.
Data set [15] concerns the target T3, Retinoic acid receptor RXR-alpha (Homo sapiens). As to the kind of experiment: Transactivation of human Gal4-fused RXRalpha LBD expressed in HEK293T cells at 50 uM after 12 to 14 hrs by dual-glo luciferase assay.

Data on twelve compounds can be found in ChEMBL document CHEMBL4145619, “Computer-Assisted Discovery of Retinoid X Receptor Modulating Natural Products and Isofunctional Mimetics” (J Med Chem, 2018).

Activity calls are given as the source filed them. The calls are words filed in the database; no cut-off is given here.

Consider `Cc1c2c(n(C[C@H]3CC[C@H](C(=O)O)CC3)c1C)CCC(F)(F)C2`, for which the fold change (FC) in data set [1] is 18; in data set [2] it was 99; in data set [3] it was 69. In addition, the EC50 in data set [4] was 50 µM; in data set [5], 24 µM; in data set [6], 27.1 µM.
In the case of `Cc1ccc(C)n1-c1ccc(SCC(=O)O)cc1`, the outcome in [7] was inactive. Besides, the EC50 in data set [5] and in [6] was greater than 30 µM each time.
Consider `CC(C)c1ccc2c(c1)CC[C@H]1[C@](C)(C(=O)O)CCC[C@]21C` [DEHYDROABIETIC ACID], for which the fold change (FC) in data set [1] is 6; in [2], 6; in data set [3], 9. In addition, the outcome in data set [8], in [9], in [10] and in data set [11] was Active. Moreover, the half-maximal effective concentration (EC50) in data set [4], in data set [5] and in data set [6] was 42 µM each time. Besides, the Activity entry with HepG2 was “Toxic”.
On to `CC(C)=C(C)c1ccc(-c2cnc(CCC(=O)O)o2)cc1`, for which the values for the fold change (FC) in [1], in [2] and in [3] were 2, 3.2 and 2.8, respectively. The concentration giving a half-maximal response (EC50) in [4] came out at 14 µM; in data set [5], 8 µM; in data set [6], 16 µM.
On to `Cc1c2c(n(-c3ccc(CC(=O)O)cc3)c1C)CCC(F)(F)C2`, for which the values for the fold change (FC) in [1], in data set [2] and in data set [3] were 44, 121 and 69, respectively. The result in data set [12] and in data set [13] was Active.
`Cc1ccc(-n2c(C)c(C)c3c2CCC(F)(F)C3)cc1O`: the fold change (FC) in data set [1] amounted to 11; in data set [2], 30; in [3] it was 26. Also, the EC50 amounted to 27.2 µM in [4], 23.6 µM in data set [5] and 13.9 µM in [6].
With `Cc1ccc(C)n1C(CC1CCCC1)C(=O)O` (centres undefined), the result in [7], in data set [14] and in data set [15] was inactive.
As for `C/C=C/c1ccc2c(c1)[C@@H](C)[C@H](c1ccc(O)cc1)O2`, in data set [15], the outcome was inactive.
Consider `Cc1ccc(C)n1-c1ccc(CCCC(=O)O)cc1`, for which the fold change (FC) in [1] was determined as 11; in data set [2] it was 48; in data set [3], 31. Moreover, the 50% effective concentration (EC50) in [4] was 24.8 µM; in data set [5], 4.3 µM; in data set [6], 6.6 µM.
Turning to `C=C[C@@]1(C)CC[C@H]2C(=CC[C@@H]3[C@]2(C)CCC[C@@]3(C)C(=O)O)C1` [ISOPIMARIC ACID], the results for the fold change (FC) in [1], in [2] and in [3] were 7, 7 and 13, respectively. In addition, the result in [9], in data set [10] and in data set [11] was Active. The concentration giving a half-maximal response (EC50) in data set [4] came out at 33 µM; in data set [5], 26 µM; in data set [6] it was 32 µM. Besides, the Activity result with HepG2 is “Toxic”.
Regarding `CCC(C)[C@@H]1C(=O)/C(=C(/O)[C@@H]2[C@@H]3[C@H](C)C[C@H](C)C[C@@H]3C=C[C@@H]2[C@]2(C)O[C@H]2C)C(=O)N1C` (some centres undefined), in data set [15], the result was inactive.
As for `Cc1c2c(n(-c3ccc(CCCC(=O)O)cc3)c1C)CCC(F)(F)C2`, the fold change (FC) in [1] came out at 7; in [2], 64; in data set [3] it was 56. In addition, the EC50 in [4] is 2.5 µM; in data set [5], 9.1 µM; in data set [6] it was 2.2 µM.

The term EC50 denotes the concentration giving half of the maximal effect.
